Measured values gathered from unrelated publications.
Lines come from different studies, so protocols differ.
Observed: cell growth or viability

With N#C[C@@]1(c2ccc3c(N)ncnn23)O[C@H](COC(=O)C2CCC(F)CC2)[C@@H](O)[C@H]1O (some centres unmarked) the CC50 was 53.3 µM (HEp-2; CCK-8; 5 days).
With CCOC(=O)c1cc(O)c(O)c(O)c1 the CC50 was over 256 µg/mL (MDBK; MTT; 72 h).
The CC50 of NC(=O)c1ncn([C@@H]2O[C@H](CO)[C@@H](O)[C@H]2O)n1 is reported as 176 µM (HEp-2; CCK-8; 5 days).
CN(Cc1cn(Cc2ccc(-c3nc4cc(-c5ccccc5)ccn4c3Nc3ccc(C(=O)O)cc3)cc2)nn1)c1cccc2c1C(=O)N(C1CCC(=O)NC1=O)C2=O (centres unmarked) gave a CC50 of 129 µM (MCF7; 72 h).
Nc1ccn([C@@H]2O[C@H](CO)[C@@H](O)C2(F)F)c(=O)n1 gave a viability of 51.3% (MCF7; MTT; 2.5 µg/mL; 24 h).
For [N-]=[N+]=N[C@]1(CO)O[C@@H](n2ccc(N)nc2=O)[C@@H](F)[C@@H]1O, the CC50 was over 50 µM (Calu-3; ATP luminescence; 72 h).
COc1cccc(C=NNC(=S)NN)c1OC has a CC50 of over 12.5 µM (TZM-bl; resazurin).
The CC50 of O=C1CCC(N2C(=O)c3cccc(NCc4cn(Cc5ccc(-c6nc7cc(-c8ccccc8)ccn7c6Nc6ccc(C(=O)O)cc6)cc5)nn4)c3C2=O)C(=O)N1 (centres unmarked) is reported as 105 µM (MCF7; 72 h).
The CC50 of CCCCCCCCC(=O)OC[C@H]1O[C@@](C#N)(c2ccc3c(N)ncnn23)[C@H](O)[C@@H]1O is reported as 45.5 µM (HEp-2; CCK-8; 5 days).
The CC50 of CC(C)(C)c1cc([N+](=O)[O-])cc(C=O)c1O is reported as over 12.5 µM (TZM-bl; resazurin).
For CC(=O)OC[C@H]1O[C@@H]([S-])[C@H](OC(C)=O)[C@@H](OC(C)=O)[C@@H]1OC(C)=O.CCP(CC)CC.[Au+], the CC50 was 2.83 µM (THP-1; ATP luminescence; 72 h).
